Source: ChEMBL document CHEMBL2417449, “Discovery of the first inhibitors of bacterial enzyme D-aspartate ligase from Enterococcus faecium (Aslfm)” (Eur J Med Chem, 2013)
The source made the active and inactive calls. The calls are words filed in the database; no cut-off is given here.

Tests used:
Enterococcus faecium [1] = assay: Inhibition of purified Enterococcus faecium D359 His-tagged Aslfm assessed as residual activity preincubated at 100 uM for 2 mins prior to reaction initiation measured after 10 mins by UV/VIS spectrophotometry
In short: (§1)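 His-tagged Aslfm in 100 mM Tris-HCl pH 8.0, 50 mM MgCl2, 2 mM phosphoenolpyruvate, 0.16 mM NADH, 1 mM ATP, 1 mM D-Asp, 0.005% Triton X-114, with pyruvate kinase and lactate dehydrogenase. Compound in DMSO was preincubated 2 min at 37 °C, and the reaction was started with 0.3 mM UM5K. A340 was followed for 10 min. Duplicates; residual activity is relative to DMSO controls.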

Enterococcus faecium [2] = assay: Inhibition of purified Enterococcus faecium D359 His-tagged Aslfm assessed as residual activity preincubated at 50 uM for 2 mins prior to reaction initiation measured after 10 mins by UV/VIS spectrophotometry; in short: as §1
Enterococcus faecium [3] = assay: Antimicrobial activity against Enterococcus faecium D344R after 18 hrs by macrodilution method
Enterococcus faecium [4] = assay: Inhibition of purified Enterococcus faecium D359 His-tagged Aslfm assessed as residual activity preincubated at 250 uM for 2 mins prior to reaction initiation measured after 10 mins by UV/VIS spectrophotometry; in short: as §1
Enterococcus faecium [5] = assay: Competitive inhibition of purified Enterococcus faecium D359 His-tagged Aslfm preincubated for 2 mins prior to reaction initiation measured after 10 mins by time course assay
In short: (§2)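 Coupled pyruvate kinase–lactate dehydrogenase assay at 37 °C monitored at 340 nm. Starting conditions: 100 µM ATP, 1 mM D-Asp, 300 µM UDP-MurNAc-pentapeptide, 2 mM phosphoenolpyruvate, 105 µM NADH, enzyme 0.75 or 1 µM, up to six inhibitor concentrations. Progress curves over 10–15 min were fitted to a […] mechanism, with enzyme constants fixed and inhibitor constants fitted. Ki was also measured at ATP 50 and 100 µM.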

[6] = Inhibition of purified Enterococcus faecium D359 His-tagged Aslfm preincubated for 2 mins prior to reaction initiation measured after 10 mins by UV/VIS spectrophotometry; in short: as §1
Enterococcus faecium [7] = assay: Antimicrobial activity against Enterococcus faecium E1636 after 18 hrs by broth microdilution method; format: functional; conditions: E1636, 18 h
Enterococcus faecium [8] = assay: Antimicrobial activity against Enterococcus faecium E1679 after 18 hrs by broth microdilution method; format: functional; conditions: E1679, 18 h
Enterococcus faecalis = assay: Antimicrobial activity against Enterococcus faecalis ATCC 29212 after 18 hrs by broth microdilution method; format: functional; conditions: ATCC 29212, 18 h
Enterococcus faecium [9] = assay: Competitive inhibition of purified Enterococcus faecium D359 His-tagged Aslfm preincubated at 1 uM for 2 mins prior to reaction initiation measured after 10 mins by time course assay; in short: as §2
Enterococcus faecium [10] = assay: Binding affinity to purified Enterococcus faecium D359 His-tagged Aslfm by isothermal titration calorimetry method
In short: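 The ligand (50 µM in buffer with 5% DMSO) was titrated into ~1 µM enzyme (5% DMSO) at 37 °C, 300 rpm, with 5–8 min intervals, to a final ratio of ~12:1. Data were corrected for ligand-into-buffer heats and fitted to a single-binding-site model.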

[11] = Binding affinity to purified Enterococcus faecium D359 His-tagged Aslfm by kinetic study; conditions: in the assay text read “isothermal titration calorimetry” for “kinetic study”
Enterococcus faecium [12] = assay: Competitive inhibition of purified Enterococcus faecium D359 His-tagged Aslfm preincubated at 0.75 uM for 2 mins prior to reaction initiation measured after 10 mins by time course assay; in short: as §2
Enterococcus faecium [13] = assay: Antimicrobial activity against Enterococcus faecium D344R at 160 ug after 18 hrs by disk diffusion method

Which Activity (Enterococcus faecium [1]) does the source give for `Nc1ncc(-c2nnnn2-c2ccccc2)c(-c2ccccc2)n1` here?
The Activity was 92%.

For `Clc1ccc(CN(Cc2ccccc2)c2ncnc3[nH]cnc23)cc1`, which Activity (Enterococcus faecium [2]) is on record?
The Activity was 110%.

Which MIC (Enterococcus faecium [3]) does the source give for `Cc1nc(N)sc1C(=O)N(Cc1ccccc1)Cc1ccccc1` here?
Its MIC is over 200 µg/mL.

What about the Activity (Enterococcus faecium [4]) of the same compound?
The Activity was 82%.

What does the source list for `Nc1ncc(C(=O)NCc2ccc3[nH]ccc3c2)o1`?
MIC (Enterococcus faecium [3]): > 200 µg/mL; Activity (Enterococcus faecium [4]): 79%

With `O=C(c1cnc(O)cn1)N(Cc1cccs1)CC1CCCO1` (stereo unspecified) as the compound, how does the Activity (Enterococcus faecium [1]) read?
Its Activity is 93%.

For `CCCCN(Cc1ccccc1)C(=O)c1cnc(N)o1`, which MIC (Enterococcus faecium [3]) is on record?
The MIC was over 200 µg/mL.

What about the Activity (Enterococcus faecium [4]) of the same compound?
Its Activity is 75%.

Which inhibition (Enterococcus faecium [5]) does the source give for `Nc1nc(SCc2ccc(Cl)cc2Cl)c2nc[nH]c2n1` here?
The inhibition was “Active”.

What about the Ki [6] of the same compound?
Its Ki is 35 µM.

And the MIC (Enterococcus faecium [7])?
The MIC was over 64 µg/mL.

And the MIC (Enterococcus faecium [8])?
The MIC was over 64 µg/mL.

And the Activity (Enterococcus faecium [1])?
Its Activity is 71%.

What about the MIC (Enterococcus faecalis) of the same compound?
The MIC was over 64 µg/mL.

For `Nc1ncc(C(=O)N(Cc2ccccc2)Cc2ccccc2)s1`, which MIC (Enterococcus faecium [3]) is on record?
Its MIC is over 200 µg/mL.

And the Activity (Enterococcus faecium [4])?
The Activity was 80%.

What does the source list for `Nc1nc(SCc2c(Cl)cccc2Cl)c2nc[nH]c2n1`?
Ki [6]: 3.2 µM; inhibition (Enterococcus faecium [9]): Active; MIC (Enterococcus faecium [7]): > 64 µg/mL; MIC (Enterococcus faecium [8]): > 64 µg/mL; Kb (Enterococcus faecium [10]): 2 ×10⁵ /M; Activity (Enterococcus faecium [1]): 47%; Ki [11]: 5 µM; MIC (Enterococcus faecalis): > 64 µg/mL

Which Activity (Enterococcus faecium [1]) does the source give for `COc1ccc(CNc2nc(N)nc3[nH]cnc23)c(OC)c1` here?
Its Activity is 89%.

What does the source list for `Nc1nc(NCc2ccc(Cl)cc2Cl)c2cn[nH]c2n1`?
inhibition (Enterococcus faecium [5]): Active; Ki [6]: 22 µM; MIC (Enterococcus faecium [7]): > 64 µg/mL; MIC (Enterococcus faecium [8]): > 64 µg/mL; Activity (Enterococcus faecium [1]): 69%; MIC (Enterococcus faecalis): > 64 µg/mL

Which results are given for `Nc1ncc(C(=O)N(Cc2cc(Br)cc(Br)c2)Cc2ccc3[nH]ccc3c2)o1`?
inhibition (Enterococcus faecium [5]): Active; Ki [6]: 2.9 µM; MIC (Enterococcus faecium [3]): > 200 µg/mL; MIC (Enterococcus faecium [7]): > 64 µg/mL; MIC (Enterococcus faecium [8]): > 64 µg/mL; Activity (Enterococcus faecium [1]): 44%; MIC (Enterococcus faecalis): > 64 µg/mL

For `Cc1ccc(-n2nnnc2-c2cn[nH]c2-c2cccc(C)c2)cc1`, which Activity (Enterococcus faecium [1]) is on record?
Its Activity is 92%.

For `Nc1nc(NCc2ccc(F)cc2F)c2cn[nH]c2n1`, which Activity (Enterococcus faecium [1]) is on record?
The Activity was 93%.

Which MIC (Enterococcus faecium [3]) does the source give for `Nc1ncc(C(=O)N(Cc2ccccn2)Cc2ccccn2)o1` here?
The MIC was over 200 µg/mL.

And the Activity (Enterococcus faecium [4])?
The Activity was 74%.

Which Activity (Enterococcus faecium [1]) does the source give for `Nc1nonc1-c1nc2ccccc2n1CC(=O)Nc1ccccc1` here?
The Activity was 89%.

Which results are given for `Nc1ncc(C(=O)Nc2nc3ccccc3[nH]2)o1`?
MIC (Enterococcus faecium [3]): > 200 µg/mL; Activity (Enterococcus faecium [4]): 90%

With `Cc1ccc(F)c(CNc2nc(N)nc3[nH]ncc23)c1F` as the compound, how does the Activity (Enterococcus faecium [1]) read?
Its Activity is 79%.

For `Nc1nc(NCc2c(F)cccc2Cl)c2cn[nH]c2n1`, which Activity (Enterococcus faecium [1]) is on record?
Its Activity is 84%.

For `CS(=O)(=O)Nc1nc(CC(=O)N(Cc2cccs2)Cc2cccs2)cs1`, which Activity (Enterococcus faecium [1]) is on record?
Its Activity is 91%.

Which Activity (Enterococcus faecium [1]) does the source give for `CN(C(=O)Cn1c(-c2nonc2N)nc2ccccc21)c1ccccc1` here?
The Activity was 116%.

Which Activity (Enterococcus faecium [1]) does the source give for `OC(c1ccccc1)(c1ccccc1)c1c[nH]cn1` here?
The Activity was 100%.

With `Nc1nc(NCc2c(F)cccc2F)c2cn[nH]c2n1` as the compound, how does the Activity (Enterococcus faecium [1]) read?
The Activity was 88%.

For `Nc1nc(NCc2cccc(Cl)c2Cl)c2cn[nH]c2n1`, which Activity (Enterococcus faecium [1]) is on record?
The Activity was 86%.

What does the source list for `CCCCN(CCCC)C(=O)c1cnc(N)o1`?
MIC (Enterococcus faecium [3]): > 200 µg/mL; Activity (Enterococcus faecium [4]): 94%

For `Nc1nnc(P(=O)(c2ccccc2)c2ccccc2)s1`, which Activity (Enterococcus faecium [1]) is on record?
Its Activity is 95%.

For `c1ccc(CN(Cc2ccccc2)c2ncnc3[nH]cnc23)cc1`, which Activity (Enterococcus faecium [1]) is on record?
Its Activity is 83%.

With `Clc1cccc(Cl)c1CN(Cc1ccccc1)c1ncnc2[nH]cnc12` as the compound, how does the Activity (Enterococcus faecium [2]) read?
Its Activity is 94%.

For `O=C(c1ccc(O)nc1)N(Cc1ccco1)Cc1cccs1`, which Activity (Enterococcus faecium [1]) is on record?
Its Activity is 93%.

Which Ki [6] does the source give for `Nc1ncc(C(=O)N(Cc2ccccc2)Cc2ccccc2)o1` here?
Its Ki is 44 µM.

What about the MIC (Enterococcus faecium [3]) of the same compound?
Its MIC is over 200 µg/mL.

What about the MIC (Enterococcus faecium [7]) of the same compound?
The MIC was over 64 µg/mL.

What about the inhibition (Enterococcus faecium [12]) of the same compound?
The inhibition was “Active”.

What about the Activity (Enterococcus faecium [4]) of the same compound?
The Activity was 43%.

And the MIC (Enterococcus faecium [8])?
The MIC was over 64 µg/mL.

And the Kb (Enterococcus faecium [10])?
Its Kb is 2 ×10⁵ /M.

And the Ki [11]?
The Ki was 5 µM.

What about the MIC (Enterococcus faecalis) of the same compound?
Its MIC is over 64 µg/mL.

For `Nc1nc(NCc2ccc(Cl)c(Cl)c2)c2nc[nH]c2n1`, which Activity (Enterococcus faecium [1]) is on record?
The Activity was 83%.

Which results are given for `CCN(Cc1ccncc1)C(=O)c1cnc(N)o1`?
MIC (Enterococcus faecium [3]): > 200 µg/mL; Activity (Enterococcus faecium [4]): 98%

With `Nc1nc(NCc2cccnc2Cl)c2cn[nH]c2n1` as the compound, how does the Activity (Enterococcus faecium [1]) read?
The Activity was 87%.

For `CC1(C)S[C@@H]2[C@H](NC(=O)[C@H](N)c3ccccc3)C(=O)N2[C@H]1C(=O)O`, which “growth inhibition (GI)” value (Enterococcus faecium [13]) is on record?
Its value is “inactive”.

For `Nc1nc(NCc2ccc3c(c2)OCO3)c2nc[nH]c2n1`, which Activity (Enterococcus faecium [1]) is on record?
The Activity was 84%.

Which Activity (Enterococcus faecium [1]) does the source give for `Nc1nc(NCc2ccc(Cl)s2)c2cn[nH]c2n1` here?
Its Activity is 74%.

With `Nc1nc(NCc2ccc(Cl)cc2Cl)c2nc[nH]c2n1` as the compound, how does the Activity (Enterococcus faecium [1]) read?
The Activity was 85%.
